Source: ChEMBL document CHEMBL1133168, “Synthesis and SAR of 4-aryl-2-hydroxy-4-oxobut-2-enoic acids and esters and 2-amino-4-aryl-4-oxobut-2-enoic acids and esters: potent inhibitors of kynurenine-3-hydroxylase as potential neuroprotective agents” (J Med Chem, 2000)

These molecules were tested against Kynurenine 3-monooxygenase (Rattus norvegicus, UniProt O88867) (assay: Inhibition of Kynurenine-3-hydroxylase enzyme isolated from the rat liver).
Summary of the method: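 Enzyme source: P2 mitochondrial pellet from rat liver, resuspended in 0.32 M sucrose. Activity measured as ³HOH release from 3-[³H]-L-kynurenine at its K_m concentration, 37 °C, under conditions linear with time and enzyme protein. Five inhibitor concentrations tested. IC50 taken as the mean of at least 2 experiments run in duplicate, with variation <20%.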

Chain of Kynurenine 3-monooxygenase (O88867 whole entry): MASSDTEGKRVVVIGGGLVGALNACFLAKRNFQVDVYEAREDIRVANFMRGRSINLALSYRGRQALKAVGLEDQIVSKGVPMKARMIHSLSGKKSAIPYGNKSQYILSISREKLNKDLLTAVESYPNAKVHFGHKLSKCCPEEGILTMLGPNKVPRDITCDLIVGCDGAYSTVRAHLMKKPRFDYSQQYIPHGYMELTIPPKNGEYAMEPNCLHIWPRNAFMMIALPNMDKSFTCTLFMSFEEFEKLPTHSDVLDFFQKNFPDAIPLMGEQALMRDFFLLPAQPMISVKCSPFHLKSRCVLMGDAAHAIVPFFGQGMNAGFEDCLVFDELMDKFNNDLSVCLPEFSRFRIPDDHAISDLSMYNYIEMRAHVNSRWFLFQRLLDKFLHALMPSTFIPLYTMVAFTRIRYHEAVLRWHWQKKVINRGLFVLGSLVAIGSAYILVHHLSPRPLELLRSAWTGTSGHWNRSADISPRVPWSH

Compound | IC50
N/C(=C\C(=O)c1cccc(Cl)c1)C(=O)O | 2.4 µM
COC(=O)C(=O)/C=C(\O)c1ccc(Br)cc1 | 1.9 µM
O=C(O)C(=O)/C=C(\O)c1ccc(Cl)cc1 | 3 µM
N/C(=C\C(=O)c1ccc(F)c(F)c1)C(=O)O | 1.5 µM
O=C(O)C(=O)/C=C(\O)c1ccc(F)c(F)c1 | 0.12 µM
NC(CC(=O)c1cccc([N+](=O)[O-])c1)C(=O)O (racemic) | 8 µM
N/C(=C\C(=O)c1ccc(Cl)c(Cl)c1)C(=O)O | 1 µM
Cc1cc(/C(O)=C/C(=O)C(=O)O)ccc1Cl | 1.7 µM
O=C(O)C(=O)/C=C(\O)c1cccc(Br)c1 | 1.7 µM
COC(=O)C(=O)/C=C(\O)c1cccc(F)c1F | 8.1 µM
O=C(O)C(=O)/C=C(\O)c1cccc(Cl)c1 | 0.32 µM
COC(=O)C(=O)/C=C(\O)c1cccc(F)c1 | 1.6 µM
COC(=O)C(=O)/C=C(\O)c1cccc(Br)c1 | 2.1 µM
O=C(O)C(=O)/C=C(\O)c1cccc(F)c1 | 0.58 µM
N[C@@H](CC(=O)c1cccc([N+](=O)[O-])c1)C(=O)O | 4 µM
O=C(O)C(=O)/C=C(\O)c1ccc(Cl)c([N+](=O)[O-])c1 | 2 µM

Other lines, results leading:

IC50 | Compound
1.9 µM | COC(=O)C(=O)/C=C(\O)c1ccc(Cl)c(Cl)c1
7.9 µM | COC(=O)C(=N)/C=C(\O)c1cccc(Cl)c1
0.27 µM | O=C(O)C(=O)/C=C(\O)c1ccc(F)c(Cl)c1
1.9 µM | COC(=O)C(=O)/C=C(\O)c1cccc(Cl)c1
4.9 µM | COC(=O)C(=O)/C=C(\O)c1ccc(Cl)c(C)c1
0.82 µM | N/C(=C\C(=O)c1ccc(F)c(Cl)c1)C(=O)O
2.6 µM | COC(=O)C(=O)/C=C(\O)c1ccc(F)c(Cl)c1
11.2 µM | COC(=O)C(=O)/C=C(\O)c1ccc(Cl)c([N+](=O)[O-])c1
3.3 µM | COC(=O)C(=O)/C=C(\O)c1ccc(F)c(F)c1
3.6 µM | COC(=O)C(=N)/C=C(\O)c1ccc(F)c(F)c1

These molecules were tested against Kynurenine 3-monooxygenase (Rattus norvegicus) (UniProt O88867) (assay: Inhibition of Kynurenine-3-hydroxylase enzyme isolated from the rat liver at 10 uM).
Chain of Kynurenine 3-monooxygenase (Rattus norvegicus) (O88867 whole entry, looked up): as the sequence (O88867 whole entry) above

Compound | inhibition
O=C(O)C(=O)/C=C(\O)c1cccc(Cl)c1Cl | 33%
COC(=O)C(=O)/C=C(\O)c1ccc(F)cc1 | 22%
O=C(O)C(=O)/C=C(\O)c1ccccc1 | 0%
O=C(O)C(=O)/C=C(\O)c1ccccc1Cl | 33%
COC(=O)C(=O)/C=C(\O)c1ccccc1[N+](=O)[O-] | 1%
N/C(=C\C(=O)c1ccccc1Cl)C(=O)O | 19%
COC(=O)C(=O)/C=C(\O)c1ccccc1 | 23%
N/C(=C\C(=O)c1ccc(F)cc1)C(=O)O | 41%
N/C(=C\C(=O)c1ccc(Cl)cc1)C(=O)O | 33%
COC(=O)C(=O)/C=C(/O)c1ccc(C)cc1 | 12%
N/C(=C\C(=O)c1ccccc1)C(=O)O | 17%
COC(=O)C(=O)/C=C(\O)c1ccccc1Cl | 31%
N/C(=C\C(=O)c1cccc(Cl)c1Cl)C(=O)O | 32%
COC(=O)C(=O)/C=C(\O)c1cccc(Cl)c1Cl | 14%
O=C(O)C(=O)/C=C(\O)c1ccccc1[N+](=O)[O-] | 24%

Now from value to molecule:

inhibition | Compound
0% | COC(=O)C(=N)/C=C(\O)c1ccc(Br)cc1
1% | COC(=O)C(=N)/C=C(\O)c1ccc(F)cc1
4% | COC(=O)C(=N)/C=C(\O)c1ccc(F)c(Cl)c1
4% | COC(=O)C(=N)/C=C(\O)c1ccc(C)cc1
33% | COC(=O)C(=N)/C=C(\O)c1cccc(Cl)c1Cl
0% | COC(=O)C(=N)/C=C(\O)c1cccc(F)c1
3% | COC(=O)C(=N)/C=C(\O)c1ccccc1
31% | COC(=O)C(=N)/C=C(\O)c1ccccc1Cl
38% | COC(=O)C(=O)/C=C(\O)c1ccc(Cl)cc1
0% | COC(=O)C(=N)/C=C(\O)c1cccc(Br)c1
37% | COC(=O)C(=N)/C=C(\O)c1ccc(Cl)c(Cl)c1
13% | COC(=O)C(=N)/C=C(\O)c1ccc(Cl)cc1
0% | COC(=O)C(=N)/C=C(\O)c1ccc(Cl)c(C)c1
